The results in this text go back to ChEMBL document CHEMBL4428090, “Modeling, Synthesis, and Biological Evaluation of Potential Retinoid X Receptor (RXR)-Selective Agonists: Analogues of 4-[1-(3,5,5,8,8-Pentamethyl-5,6,7,8-tetrahydro-2-naphthyl)ethynyl]benzoic Acid (Bexarotene) and 6-(Ethyl(5,5,8,8-tetrahydronaphthalen-2-yl)amino)nicotinic Acid (NEt-TMN)” (J Med Chem, 2016).

Broadly, the EC50 is the midpoint of the concentration-response curve.

The structures appear in SMILES notation. Active and inactive are the calls of the source. The rule behind the calls is not given here.

Series [1] deals with T1, Retinoid X receptor (Homo sapiens, UniProt P28702+P48443+P19793).
T1 sequence (P28702 whole entry): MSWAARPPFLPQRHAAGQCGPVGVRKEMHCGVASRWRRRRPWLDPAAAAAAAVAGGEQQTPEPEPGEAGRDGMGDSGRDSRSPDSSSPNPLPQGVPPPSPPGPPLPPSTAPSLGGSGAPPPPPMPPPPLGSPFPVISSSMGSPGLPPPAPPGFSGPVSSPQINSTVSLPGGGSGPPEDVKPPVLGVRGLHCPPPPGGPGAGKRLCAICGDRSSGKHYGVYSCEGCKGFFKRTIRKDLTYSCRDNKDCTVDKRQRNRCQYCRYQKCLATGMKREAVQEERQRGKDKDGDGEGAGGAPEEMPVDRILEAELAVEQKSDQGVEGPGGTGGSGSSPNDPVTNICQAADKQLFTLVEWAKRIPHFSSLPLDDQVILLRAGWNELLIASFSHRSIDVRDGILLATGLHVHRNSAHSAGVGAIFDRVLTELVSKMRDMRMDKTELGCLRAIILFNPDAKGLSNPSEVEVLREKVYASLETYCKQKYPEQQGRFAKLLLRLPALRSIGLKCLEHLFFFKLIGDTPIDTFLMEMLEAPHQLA
T1 sequence (P48443 whole entry): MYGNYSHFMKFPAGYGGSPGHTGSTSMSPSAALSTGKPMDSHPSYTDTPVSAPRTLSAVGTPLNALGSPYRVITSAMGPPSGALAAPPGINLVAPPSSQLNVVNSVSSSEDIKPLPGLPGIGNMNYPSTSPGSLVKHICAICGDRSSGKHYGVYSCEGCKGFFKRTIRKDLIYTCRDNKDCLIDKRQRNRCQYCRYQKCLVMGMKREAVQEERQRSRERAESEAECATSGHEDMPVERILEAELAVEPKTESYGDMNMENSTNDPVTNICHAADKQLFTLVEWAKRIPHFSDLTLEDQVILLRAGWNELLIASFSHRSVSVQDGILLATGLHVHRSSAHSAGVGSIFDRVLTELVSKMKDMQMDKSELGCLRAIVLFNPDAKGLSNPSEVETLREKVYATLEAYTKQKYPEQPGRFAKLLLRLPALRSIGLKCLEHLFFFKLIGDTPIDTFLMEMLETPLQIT
T1 sequence (P19793 whole entry): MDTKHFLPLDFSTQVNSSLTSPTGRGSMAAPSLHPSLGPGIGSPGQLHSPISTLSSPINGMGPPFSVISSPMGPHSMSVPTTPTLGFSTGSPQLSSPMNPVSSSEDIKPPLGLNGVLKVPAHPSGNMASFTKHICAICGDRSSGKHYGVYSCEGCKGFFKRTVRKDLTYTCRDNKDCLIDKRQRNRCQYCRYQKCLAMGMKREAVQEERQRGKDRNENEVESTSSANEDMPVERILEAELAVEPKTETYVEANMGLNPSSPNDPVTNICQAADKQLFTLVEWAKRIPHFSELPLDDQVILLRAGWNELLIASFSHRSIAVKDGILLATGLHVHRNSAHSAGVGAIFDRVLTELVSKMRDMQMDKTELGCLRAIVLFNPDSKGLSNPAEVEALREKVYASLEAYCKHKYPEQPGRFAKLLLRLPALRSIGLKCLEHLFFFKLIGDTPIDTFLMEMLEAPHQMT
Description: Agonist activity at human RXR binding domain and activation domain expressed in human HCT116 cells assessed as rexinoid activity incubated for 24 hrs by luciferase reporter gene based mammalian two-hybrid assay. In kind it is cell-based. (In a reporter assay the amount or activity of a reporter protein is the signal.)

In series [2] the target is T2, Retinoic acid receptor RXR-alpha (Homo sapiens) (UniProt P19793).
T2 sequence (whole entry): T1 sequence (P19793 whole entry)
Briefly: Agonist activity at human RXRalpha expressed in human HCT116 cells assessed as increase in RXRE-mediated transcription at 1000 nM incubated for 24 hrs by RXRE luciferase reporter gene assay relative to bexarotene. It counts as cell-based. In outline: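 HCT-116 cells (80,000/well) co-transfected for 24 h with 250 ng RXRE-luciferase reporter (DR1 element from the rat cellular retinol binding protein II gene), 25 ng pSG5-human RXRα and 20 ng renilla. Dosed 24 h at 25, 100 or 1000 nM final; ethanol or DMSO vehicle 0.1%. Dual-luciferase read-out. Three independent assays in triplicate; bexarotene = 100%.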

Series [3] is filed under the species Homo sapiens. Description: Selectivity index, ratio of agonist activity at human RARalpha expressed in HEK293 cells assessed as increase in RARE-mediated transcription relative to bexarotene to agonist activity at human RXRalpha expressed in human HCT116 cells assessed as increase in RXRE-mediated transcription relative to bexarotene. It counts as cell-based. The gist of the method:
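HEK293 cells (60,000/well) transfected for 24 h with 250 ng pTK-DR5(X2)-Luc, 25 ng human RARα and 20 ng renilla. Treated 24 h at 100 nM; activity expressed as a percentage of all-trans-retinoic acid. This RARE activity is divided by 100 nM RXRE activity, with the bexarotene ratio set to 1.0.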

In series [4] the target is T3, Retinoic acid receptor RXR-alpha/oxysterols receptor LXR-alpha (Homo sapiens, UniProt P19793+Q13133).
T3 sequence (P19793 whole entry): T1 sequence (P19793 whole entry)
T3 sequence (Q13133 whole entry): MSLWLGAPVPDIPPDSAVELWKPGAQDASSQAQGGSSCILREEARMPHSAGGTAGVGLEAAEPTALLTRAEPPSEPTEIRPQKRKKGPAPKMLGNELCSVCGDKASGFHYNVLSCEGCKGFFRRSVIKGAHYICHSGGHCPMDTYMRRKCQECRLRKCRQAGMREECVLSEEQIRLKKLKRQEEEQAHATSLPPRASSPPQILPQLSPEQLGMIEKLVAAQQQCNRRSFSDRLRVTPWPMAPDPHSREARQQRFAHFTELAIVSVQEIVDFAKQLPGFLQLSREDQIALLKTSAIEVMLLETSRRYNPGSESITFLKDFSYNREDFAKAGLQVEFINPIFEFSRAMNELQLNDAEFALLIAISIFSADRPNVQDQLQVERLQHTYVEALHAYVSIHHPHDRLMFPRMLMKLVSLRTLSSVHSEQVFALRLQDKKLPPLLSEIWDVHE
Description: Agonist activity at human RXRalpha/LXRalpha expressed in human HCT116 cells assessed as reduction in SREBP-mediated transcription activity at 100 nM incubated for 24 hrs by luciferase reporter gene assay relative to bexarotene. Further details: scale not given: the % may be the effect or the level left. It counts as cell-based. The settings on record: 0.1 µM. The gist of the method:
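HCT116 cells co-transfected for 24 h with 100 ng pBP1c(6500)-Luc (about 6500 bp murine SREBP-1c promoter), 10 ng human LXRα and 20 ng renilla. Treated 24 h with compound at 100 nM, alone or with 100 nM TO901317. Luciferase output. Three independent assays in triplicate; bexarotene = 100%.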

In series [5] the test system is HuT78. Description: Growth inhibition of human HUT78 cells at 200 nM incubated for 72 hrs by MTS assay relative to bexarotene. Conditions: HuT78, 72 h, read-out: GI. It counts as functional. In outline: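 Hut78 cells in RPMI with 10% FBS at 37°C, 5% CO2. Plated 7,500 cells/well and immediately dosed at 200 nM for 72 h. MTS read at A490; percent inhibition with media control set to 0.0, compared with bexarotene set to 100%. Mean of three independent experiments.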
(In general: Tetrazolium dyes change colour on reduction, which living cells bring about.)

Series [6] can be described thus: Mutagenicity in Saccharomyces cerevisiae D7 assessed as induction of mutagenesis by measuring forward and reverse mutations up to 0.1 mg/mL. In kind it is toxicity.

In the case of `CCN(c1ncc(C(=O)O)cn1)c1cc2c(cc1C)C(C)(C)CCC2(C)C`, the EC50 in series [1] was 18.2 nM. Besides, the Activity was 20 to 43% in series [2], “Active” in series [4] and “Non-Toxic” in series [6]. Further, the Ratio in series [3] fell in the range of 0.35 to 0.37. The inhibition of growth at 0.2 µM in series [5] fell in the range of 55 to 80%.
On to `CCN(c1ccc2c(c1)C(C)(C)CCC2(C)C)c1ccc(C(=O)O)cn1`, for which the EC50 in series [1] stood at 13.8 nM. Also, the results for the Activity in series [2], in series [4] and in series [6] were 20 to 43%, “Active” and “Non-Toxic”, respectively. For the same molecule, the Ratio in series [3] is over 0.5. For the same molecule, the inhibition of growth at 0.2 µM in series [5] was over 85%.
For the molecule `CCN(c1ccc(C(=O)O)c(F)c1)c1ccc2c(c1)C(C)(C)CCC2(C)C`, the EC50 in series [1] stood at 125.6 nM. The result in series [2] was Active. Moreover, the Ratio in series [3] was 0.35 to 0.37. The values for the Activity in series [4] and in series [6] were 54 to 79% and “Non-Toxic”, respectively. Further, the inhibition of growth at 0.2 µM in series [5] lay within 35 to 51%.
Consider `CCN(c1ccc(C(=O)O)c(F)c1)c1cc2c(cc1C)C(C)(C)CCC2(C)C`, for which the half-maximal effective concentration (EC50) in series [1] came to 33.8 nM. For the same molecule, the outcome in series [2] was Active. Moreover, the Ratio in series [3] fell in the range of 0.35 to 0.37. For the same molecule, the Activity in series [4] is 54 to 79%; in series [6], “Non-Toxic”. Moreover, the inhibition of growth at 0.2 µM in series [5] lay within 55 to 80%.
With `CCN(c1ccc2c(c1)C(C)(C)CCC2(C)C)c1cnc(C(=O)O)cn1`, the EC50 in series [1] is given as 364.3 nM. Also, the Activity in series [2] was 20 to 43%; in series [4], 54 to 79%; in series [6] it was “Non-Toxic”. In addition, in series [3], the Ratio was over 0.5. Moreover, in series [5], the inhibition of growth at 0.2 µM lay in the range of 35 to 51%.
`CCN(c1ccc(C(=O)O)cc1)c1cc2c(cc1C)C(C)(C)CCC2(C)C`: in series [1], the EC50 turned out to be 7.9 nM. Also, the outcome in series [2] was Active. In series [3], the Ratio is 0.35 to 0.37. For the same molecule, the results for the Activity in series [4] and in series [6] were 54 to 79% and “Non-Toxic”, respectively. The inhibition of growth at 0.2 µM in series [5] was 35 to 51%.
